Experimental data gathered from unrelated publications.
≈ marks a conversion by molar mass, not a printed value.

| SMILES | target or system | test | test system | conditions | endpoint | result |
| --- | --- | --- | --- | --- | --- | --- |
| c1ccc(-c2cccc(Nc3nccc(NC4CCCCC4)n3)c2)nc1 | MV4-11 | cell growth or viability, ATP luminescence |  | 72 h | EC50 | 3230 nM |
| Cc1cnc(-c2cnc(NCCNc3ccc(C#N)cn3)nc2-c2ccc(Cl)cc2Cl)[nH]1 | Staphylococcus aureus | microbial growth | NCTC8325 |  | MIC | > 30 µM |
| O=C(O)CN1C(=O)/C(=C/c2c3ccccc3c(-c3ccc(N(c4ccccc4)c4ccccc4)cc3)c3ccccc23)SC1=S | Micrococcus luteus | microbial killing, broth dilution | ATCC10240 |  | MBC | 125 µg/mL (≈ 201 µM) |
| Cc1cc(NC(=O)Nc2ccc3c(c2)OC(F)(F)O3)ccc1Cl | Staphylococcus aureus | microbial growth | NCTC8325 |  | MIC | 0.5 µM (≈ 0.17 µg/mL) |
| Cc1nn(-c2nc3ccc(Cl)cc3s2)c2c1C(=O)c1ccccc1-2 | Staphylococcus aureus | microbial growth, well diffusion | NCIM5021 | 125 µg/mL | inhibition zone | 10 mm |
| CNC(=O)c1cc(Oc2ccc(NC(=O)Nc3ccc(Cl)c(C(F)(F)F)c3)c(F)c2)ccn1 | Staphylococcus aureus | microbial growth | NCTC8325 |  | MIC | 3 µM (≈ 1.45 µg/mL) |
| CC(C)c1nn(-c2nc3ccccc3s2)c2c1C(=O)c1ccccc1-2 | Staphylococcus aureus | microbial growth, well diffusion | NCIM5021 | 500 µg/mL | inhibition zone | 10 mm |
| O=C(NOCC(O)CO)c1cc(Br)c(F)c(F)c1Nc1ccc(I)cc1F (stereo not drawn) | Staphylococcus aureus | microbial growth | NCTC8325 |  | MIC | > 30 µM |
| Cc1ccc2nc(-n3nc(C)c4c3-c3ccccc3C4=O)sc2c1 | Staphylococcus aureus | microbial growth, well diffusion | NCIM5021 | 1000 µg/mL | inhibition zone | 12 mm |
| O=C(O)CN1C(=O)/C(=C/c2c3ccccc3c(-c3ccc(N(c4ccccc4)c4ccccc4)cc3)c3ccccc23)NC1=S | Micrococcus luteus | microbial killing, broth dilution | ATCC10240 |  | MBC | > 1000 µg/mL |
| c1cc(Nc2nccc(NC3CCCCC3)n2)cc(N2CCOCC2)c1 | MV4-11 | cell growth or viability, ATP luminescence |  | 72 h | EC50 | 369 nM |
| Cc1ccc2nc(-n3nc(CC(C)C)c4c3-c3ccccc3C4=O)sc2c1 | Staphylococcus aureus | microbial growth, well diffusion | NCIM5021 | 250 µg/mL | inhibition zone | 11 mm |
| O=C1NC(=S)S/C1=C\c1ccc(-c2ccc(N(c3ccccc3)c3ccccc3)cc2)cc1 | Micrococcus luteus | microbial killing, broth dilution | ATCC10240 |  | MBC | 500 µg/mL (≈ 1080 µM) |
| COc1cc2ncnc(Nc3ccc(F)c(Cl)c3)c2cc1OCCCN1CCOCC1 | Staphylococcus aureus | microbial growth | NCTC8325 |  | MIC | > 30 µM |
| CC[C@@H](C)Nc1ccnc(Nc2cccc(-c3cccnc3)c2)n1 | MV4-11 | cell growth or viability, ATP luminescence |  | 72 h | EC50 | 25 nM |
| CC(C)Cc1nn(-c2nc3ccc(Br)cc3s2)c2c1C(=O)c1ccccc1-2 | Staphylococcus aureus | microbial growth, well diffusion | NCIM5021 | 500 µg/mL | inhibition zone | 14 mm |
| CC(C)Nc1ccnc(Nc2cccc(-c3cc[nH]n3)c2)n1 | MV4-11 | cell growth or viability, ATP luminescence |  | 72 h | EC50 | 459 nM |
| O=C(O)CN1C(=O)/C(=C/c2ccc(-c3ccc(N(c4ccccc4)c4ccccc4)cc3)cc2)NC1=S | Micrococcus luteus | microbial killing, broth dilution | ATCC10240 |  | MBC | 31.3 µg/mL (≈ 61.9 µM) |
